The record followed here is ChEMBL document CHEMBL3822400, “New structure-activity relationships of N-acetamide substituted pyrazolopyrimidines as pharmacological ligands of TSPO” (Bioorg Med Chem Lett, 2016).

Data set [1] in a line: Fraction unbound in human plasma after 4.5 hrs by rapid equilibrium dialysis method. The data set is classed as ADME, cell-free. An outline of the steps:
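Equilibrium dialysis of plasma against buffer. After dialysis, the buffer and plasma fractions were extracted and analysed by standard LC-MS to quantify the compound.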
A general note: In equilibrium dialysis free small molecules cross a membrane that holds back macromolecules.

The next data set deals with Translocator protein (Rattus norvegicus, UniProt P16257). The data set can be described thus: Displacement of [3H]-PK11195 from TSPO in rat C6 cell lysate after 2 hrs by liquid scintillation counting. The data set is classed as cell-free.
A short description of data set [2]: Lipophilicity, log P of the compound at pH 7.5 by HPLC method. The data set is classed as physicochemical. The following applies: buffer.

Chain of Translocator protein (P16257 whole entry, looked up): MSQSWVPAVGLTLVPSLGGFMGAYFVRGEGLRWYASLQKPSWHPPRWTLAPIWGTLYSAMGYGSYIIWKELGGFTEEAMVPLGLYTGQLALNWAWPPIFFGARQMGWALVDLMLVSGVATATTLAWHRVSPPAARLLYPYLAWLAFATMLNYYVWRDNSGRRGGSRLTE

The compound `CCc1cc(CC)n2nc(-c3ccc(OC)cc3)c(CC(=O)N(CC)CC)c2n1` registered a Fu in data set [1] of 1.1%.

The term Ki denotes the dissociation constant of the complex between target and ligand, obtained from inhibition or displacement. A low value points to a stronger hold on the target. As usually defined, the logP is the decadic logarithm of the partition coefficient of the neutral form, usually between octanol and water. Low readings indicate lower lipophilicity, high ones higher lipophilicity. For the compound `CCc1cc(CC)n2nc(-c3ccc(OC)cc3)c(CC(=O)N(CC)c3ccccc3)c2n1`, at Translocator protein, the Ki came to 0.00028 µM. Also, the logP in data set [2] is recorded as 3.27. Further, the Fu in data set [1] is 0.6%.

Regarding `CCc1cc(CC)n2nc(-c3ccc(OC)cc3)c(CC(=O)N(C(C)CC)C(C)CC)c2n1` (stereo not drawn), the Ki on Translocator protein came out at 0.0144 µM. The compound further returned a logP in data set [2] of 3.75.

`CCc1cc(CC)n2nc(-c3ccc(OC)cc3)c(CC(=O)N(C)C)c2n1` gave a Ki at Translocator protein of 0.0376 µM. In data set [2], this compound came in with a logP of 2.47.

`CCc1cc(CC)n2nc(-c3ccc(OC)cc3)c(CC(=O)N(CC)C(C)(C)C)c2n1` had a Ki at Translocator protein of 0.0591 µM. The compound also yielded a logP in data set [2] of 3.32.

`CCCN(CCC)C(=O)Cc1c(-c2ccc(OC)cc2)nn2c(CC)cc(CC)nc12` had a Ki on Translocator protein of 0.00557 µM. In data set [2], the logP is listed as 3.35. In addition, in data set [1], the Fu was determined as 0.7%.

On to `CCc1cc(CC)n2nc(-c3ccc(OC)cc3)c(CC(=O)N3CCCCC3)c2n1`, for which the affinity on Translocator protein corresponds to a Ki of 0.0492 µM. In addition, in data set [2], the logP stood at 2.96.

For the compound `CCc1cc(CC)n2nc(-c3ccc(OC)cc3)c(CC(=O)N(C(C)C)C(C)C)c2n1`, the Ki on Translocator protein was 0.02 µM. The same compound had a logP in data set [2] of 3.26.

Take `CCc1cc(CC)n2nc(-c3ccc(OC)cc3)c(CC(=O)N(CC(C)C)CC(C)C)c2n1`: the affinity on Translocator protein corresponds to a Ki of 0.0132 µM. Also, the logP in data set [2] is recorded as 3.77.

As for `CCCCCN(CCCCC)C(=O)Cc1c(-c2ccc(OC)cc2)nn2c(CC)cc(CC)nc12`, on Translocator protein, the affinity corresponds to a Ki of 0.00217 µM. The logP in data set [2] is 4.29.

At Translocator protein, `CCCCN(CCCC)C(=O)Cc1c(-c2ccc(OC)cc2)nn2c(CC)cc(CC)nc12` had a Ki of 0.00734 µM. Also, the logP in data set [2] was 3.81. For the same compound, in data set [1], the Fu was found to be 0.3%.

For `CCCCCCN(CCCCCC)C(=O)Cc1c(-c2ccc(OC)cc2)nn2c(CC)cc(CC)nc12`, the affinity at Translocator protein corresponds to a Ki of 0.0186 µM. The logP in data set [2] was 4.78.

For `CCc1cc(CC)n2nc(-c3ccc(OC)cc3)c(CC(=O)N3CCC3)c2n1`, the Ki on Translocator protein turned out to be 0.0878 µM. In data set [2], this compound yielded a logP of 2.58.

Consider `CCc1cc(CC)n2nc(-c3ccc(OC)cc3)c(CC(=O)N(C)C(C)(C)C)c2n1`, for which affinity at Translocator protein was put at a Ki of 0.0948 µM. This compound also returned a lipophilicity (logP) in data set [2] of 3.13. For the same compound, in data set [1], the Fu was 1.3%.

On Translocator protein, `CCc1cc(CC)n2nc(-c3ccc(OC)cc3)c(CC(=O)N(C)c3ccccc3)c2n1` came in with a Ki of 0.00644 µM. Besides, in data set [2], the lipophilicity (logP) amounted to 3.11. In data set [1], this compound yielded a Fu of 1.1%.

As for `CCc1cc(CC)n2nc(-c3ccc(OC)cc3)c(CC(=O)N3CCCC3)c2n1`, at Translocator protein, the Ki amounted to 0.127 µM. Also, the logP in data set [2] is 2.72.

With `CCc1cc(CC)n2nc(-c3ccc(OC)cc3)c(CC(=O)N(Cc3ccccc3)Cc3ccccc3)c2n1`, at Translocator protein, the Ki was 0.397 µM. The logP in data set [2] is listed as 3.73.
